Results on one compound are retold here after ChEMBL document CHEMBL3994616, “Rational design, synthesis, and evaluation of novel 2,4-Chloro- and Hydroxy-Substituted diphenyl Benzofuro[3,2-b]Pyridines: Non-intercalative catalytic topoisomerase I and II dual inhibitor” (Eur J Med Chem, 2017).

For assay [1], the target named is T1, Topoisomerase I/II (Homo sapiens) (UniProt P11387+P11388). The experiment in a line: Inhibition of topoisomerase-1/topoisomerase-2 in human HCT15 cell nuclear extract at 50 uM preincubated for 24 hrs followed by supercoiled pBR322 DNA addition measured after 20 mins by ethidium bromide staining based agarose gel electrophoresis method relative to control. It is filed as protein assay. The procedure, abridged:
(§1)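 HCT15 cells treated 24 h at 25, 50 or 100 µM, then nuclear fractions prepared. Nuclear extract incubated with 100 ng pBR322 at 37 °C to read relaxation by endogenous topo I/II. Products run on 1.0% agarose at 50 V for 50 min in TAE, EtBr-stained, UV-visualized. Inhibition percent averaged over three experiments.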

The subject of assay [2] is HCT-15. Briefly: Induction of DNA damage in human HCT15 cells assessed as comet tail formation at 30 uM after 24 hrs using SYBRGreen stain by electrophoresis based fluorescence microscopic method (reference value: 3 +/- 1.1%). It is filed as functional.
The test system of assay [3] is HCT-15. The experiment in a line: Induction of DNA damage in human HCT15 cells assessed as increase in gammaH2AX level at 30 uM after 24 hrs by Western blot method. It is filed as functional, cell-based. In outline:
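HCT15 cells exposed to 30 µM for 24 h, then lysed. 60 µg protein per sample run on 12% SDS-PAGE, and γ-H2AX detected by western blot.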
(In western blotting, separated proteins are transferred to a membrane and probed.)

The target of assay [4] is T1, Topoisomerase I/II (Homo sapiens). The experiment in a line: Inhibition of topoisomerase-1/topoisomerase-2 in human HCT15 cell nuclear extract at 25 uM preincubated for 24 hrs followed by supercoiled pBR322 DNA addition measured after 20 mins by ethidium bromide staining based agarose gel electrophoresis method relative to control. In kind it is protein assay. In outline:
as §1

Assay [5] concerns HCT-15. Briefly: Induction of DNA damage in human HCT15 cells assessed as comet tail formation at 10 uM after 24 hrs using SYBRGreen stain by electrophoresis based fluorescence microscopic method (reference value: 3 +/- 1.1%). In kind it is functional.
Assay [6] has as its target DNA topoisomerase 2-alpha (Homo sapiens) (UniProt P11388). The note with it: 250 uM.
Assay [7] has the same target. Briefly: Poison activity at human recombinant topoisomerase 2 in human HCT15 cells assessed as […] at 50 uM after 2 hrs by Western blot method. In kind it is cell-based.
Assay [8] concerns HeLa. Briefly: Antiproliferative activity against human HeLa cells after 72 hrs by CCK8 assay. It is filed as functional, cell-based. In general terms: Formazan colour is commonly taken as a measure of viable cells.
In assay [9] the test system is T47D. The experiment in a line: Antiproliferative activity against human T47D cells after 72 hrs by CCK8 assay. In kind it is functional, cell-based. In outline: (§2)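 Cells seeded at 2-4 x 10⁴ per well, cultured overnight in medium with 10% FBS at 37 °C, 5% CO₂, then serum-starved 4 h. Graded compound concentrations added for 72 h, CCK-8 added for a further 4 h, absorbance read at 450 nm. IC50 from a four-parameter logistic fit. Results come from three experiments, each in triplicate.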

For assay [10], the system named is HCT-15. Briefly: Antiproliferative activity against human HCT15 cells after 72 hrs by CCK8 assay. In kind it is functional, cell-based. The note with it: HCT-15, 72 h. In outline:
as §2

Each structure is given as a SMILES string. The source made the active and inactive calls. The rule behind the calls is not given here.

DNA topoisomerase 2-alpha (Homo sapiens), sequence (P11388 whole entry): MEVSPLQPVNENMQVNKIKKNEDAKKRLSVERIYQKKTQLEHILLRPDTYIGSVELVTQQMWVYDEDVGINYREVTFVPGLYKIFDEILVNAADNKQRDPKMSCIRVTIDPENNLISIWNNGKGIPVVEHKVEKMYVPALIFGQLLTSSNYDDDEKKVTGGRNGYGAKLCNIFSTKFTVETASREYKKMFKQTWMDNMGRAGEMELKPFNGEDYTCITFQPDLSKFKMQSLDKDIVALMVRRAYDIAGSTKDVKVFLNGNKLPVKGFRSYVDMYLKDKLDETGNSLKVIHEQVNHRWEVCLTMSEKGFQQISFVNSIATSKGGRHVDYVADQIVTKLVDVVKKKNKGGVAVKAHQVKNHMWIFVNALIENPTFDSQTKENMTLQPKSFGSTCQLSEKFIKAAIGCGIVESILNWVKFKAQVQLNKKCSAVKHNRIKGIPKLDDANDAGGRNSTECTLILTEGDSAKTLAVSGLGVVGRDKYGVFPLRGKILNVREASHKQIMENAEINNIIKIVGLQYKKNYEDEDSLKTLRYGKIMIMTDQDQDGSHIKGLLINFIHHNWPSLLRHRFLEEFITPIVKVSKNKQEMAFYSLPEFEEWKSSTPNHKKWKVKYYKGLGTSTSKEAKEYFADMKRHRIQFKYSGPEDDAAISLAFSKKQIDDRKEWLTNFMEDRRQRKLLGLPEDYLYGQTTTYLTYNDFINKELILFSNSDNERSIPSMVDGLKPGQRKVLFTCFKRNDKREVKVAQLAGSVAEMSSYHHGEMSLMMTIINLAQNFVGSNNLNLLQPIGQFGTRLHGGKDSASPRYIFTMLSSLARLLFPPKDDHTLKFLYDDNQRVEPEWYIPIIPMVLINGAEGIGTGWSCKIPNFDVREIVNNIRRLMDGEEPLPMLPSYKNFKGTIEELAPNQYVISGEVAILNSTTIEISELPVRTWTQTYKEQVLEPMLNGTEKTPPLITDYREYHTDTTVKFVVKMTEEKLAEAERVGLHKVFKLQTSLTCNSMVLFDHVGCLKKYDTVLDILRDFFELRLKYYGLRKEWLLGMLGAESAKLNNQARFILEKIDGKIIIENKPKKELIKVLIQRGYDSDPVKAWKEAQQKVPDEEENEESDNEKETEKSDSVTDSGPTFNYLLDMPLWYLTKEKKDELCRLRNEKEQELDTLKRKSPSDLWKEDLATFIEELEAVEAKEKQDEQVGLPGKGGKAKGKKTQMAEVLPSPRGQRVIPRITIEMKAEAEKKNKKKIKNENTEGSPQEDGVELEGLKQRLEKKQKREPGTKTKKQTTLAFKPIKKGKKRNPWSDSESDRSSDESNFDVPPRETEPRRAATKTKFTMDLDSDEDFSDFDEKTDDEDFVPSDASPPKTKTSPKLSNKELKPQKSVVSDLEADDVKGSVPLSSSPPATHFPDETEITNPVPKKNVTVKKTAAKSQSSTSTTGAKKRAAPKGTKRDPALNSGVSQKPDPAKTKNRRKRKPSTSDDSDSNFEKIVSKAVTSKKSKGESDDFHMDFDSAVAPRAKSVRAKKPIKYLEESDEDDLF
T1 sequence (P11387 whole entry, looked up): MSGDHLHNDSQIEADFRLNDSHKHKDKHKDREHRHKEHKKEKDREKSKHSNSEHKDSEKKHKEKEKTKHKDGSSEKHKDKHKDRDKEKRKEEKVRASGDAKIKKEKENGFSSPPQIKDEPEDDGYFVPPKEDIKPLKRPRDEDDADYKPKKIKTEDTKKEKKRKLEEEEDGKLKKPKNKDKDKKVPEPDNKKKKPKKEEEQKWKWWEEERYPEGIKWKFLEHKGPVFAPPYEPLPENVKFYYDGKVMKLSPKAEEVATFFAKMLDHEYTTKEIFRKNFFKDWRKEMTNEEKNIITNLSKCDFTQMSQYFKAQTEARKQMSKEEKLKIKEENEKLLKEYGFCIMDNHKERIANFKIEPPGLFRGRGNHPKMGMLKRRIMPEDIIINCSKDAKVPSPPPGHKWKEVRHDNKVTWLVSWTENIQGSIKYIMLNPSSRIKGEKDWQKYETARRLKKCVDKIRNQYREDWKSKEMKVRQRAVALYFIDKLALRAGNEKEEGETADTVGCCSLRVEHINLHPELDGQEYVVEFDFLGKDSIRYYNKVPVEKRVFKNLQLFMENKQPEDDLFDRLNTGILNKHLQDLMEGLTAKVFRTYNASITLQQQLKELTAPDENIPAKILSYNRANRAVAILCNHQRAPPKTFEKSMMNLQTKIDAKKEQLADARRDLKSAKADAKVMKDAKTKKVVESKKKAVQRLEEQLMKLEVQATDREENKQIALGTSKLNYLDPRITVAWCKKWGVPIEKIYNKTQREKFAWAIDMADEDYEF
T1 sequence (P11388 whole entry, looked up): as the sequence (P11388 whole entry) above

By inhibition is commonly meant the share of the control response that was lost under treatment. In general, IC50 refers to the concentration that gives 50% inhibition. A lower IC50 goes with inhibition by little substance. In the case of `COc1cc([C@@H]2c3cc4c(cc3[C@@H](O[C@@H]3O[C@@H]5CO[C@@H](C)O[C@H]5[C@H](O)[C@H]3O)[C@H]3COC(=O)[C@H]23)OCO4)cc(OC)c1O` [ETOPOSIDE], the inhibition was determined as 60.9% in [1] and 36.1% in assay [4]. Moreover, the Activity in assay [2] is 65.5%; in [5], 46.3%. Also, the result in [3] and in assay [7] was Active. The inhibition result in assay [6] is “Active”. For the same compound, the results for the IC50 in [8], in assay [9] and in assay [10] were 9.1 µM, 7 µM and 5.4 µM, respectively.
